Hep lipid drop: hepatic lipid droplet formation modulation | AML12 mouse hepatocytes, oleate lipid droplets, BODIPY imaging | inhibition, % at 6.5 µM | 240,000 compounds, 0.4% hits | AID 1656;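 active means lipid droplet intensity inhibited by at least 50%, with more than 500 cells counted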
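Assay system: AML12 mouse liver cells | Compound dosing: One dose, 6.5 µM compound | Read-out basis: Droplet intensity reduction, % inhibition | Measured by: Fluorescence imaging, 20x objective, two fields per well | Schedule: Overnight treatment with compound plus oleate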
HTR5A ag ctr: HTR5A agonism, opioid heterodimer counter-screen. 340,000 compounds, 0.61% hits. P47898. AID 504692. HTR5A agonist assay, luminescence, cell-based. activation, % at 9.3 µM; in the data active means activation mostly above about 9.5%, no sharp cut-off; inactive means mostly below about 7.6%
Target sequence (P47898 whole entry, looked up): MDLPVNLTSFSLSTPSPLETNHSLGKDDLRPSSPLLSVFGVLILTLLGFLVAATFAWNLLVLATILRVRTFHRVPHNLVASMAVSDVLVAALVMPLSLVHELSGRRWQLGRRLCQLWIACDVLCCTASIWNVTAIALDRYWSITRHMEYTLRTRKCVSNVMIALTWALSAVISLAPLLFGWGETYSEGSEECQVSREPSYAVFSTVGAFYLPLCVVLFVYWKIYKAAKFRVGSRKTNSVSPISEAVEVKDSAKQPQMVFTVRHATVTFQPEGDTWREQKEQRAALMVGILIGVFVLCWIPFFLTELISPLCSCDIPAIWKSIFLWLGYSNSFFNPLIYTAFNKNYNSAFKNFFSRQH
MOR-DOR ag: agonists of human mu-delta opioid receptor heterodimerization | cells, OPRM1-OPRD1 heterodimerization, luminescence | P35372+P41143 | AID 504326 | activation, % at 9.3 µM | 340,000 compounds, 0.3% hits; in the data active means activation above about 18%
MOR-DOR inv ag: mu-delta opioid heterodimer inverse agonism; cell-based MOR-DOR heterodimer luminescence; inhibition, % at 9.3 µM; 340,000 compounds, 0.21% hits; AID 504357; in the data active means inhibition above about 22%, passing the limit was not always enough
HTR5A inv ag: HTR5A inverse agonism, opioid heterodimer counter-screen | HTR5A cell line, luminescence | P47898 | 340,000 compounds, 0.083% hits | AID 504634 | inhibition, % at 9.3 µM; in the data active means inhibition mostly above about 23%, no sharp cut-off; inactive means mostly below about 18%
Hep lipid conf: hepatic lipid droplet formation inhibition, confirmed; shares compounds with Hep lipid drop; AML12 mouse hepatocytes, BODIPY lipid droplet imaging; droplets induced with 100 µM oleic acid; inhibition, % at 5.2 µM; 870 compounds, 65% hits; AID 463183;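 active means inhibition of lipid droplet metric at least 50%, with more than 300 cells in each of four replicates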
AML12 cytotox: toxic to AML12 mouse hepatocytes in counter-screen; shares compounds with Hep lipid drop; DAPI nuclear morphology cytotoxicity imaging; stronger effect = higher value; cells fed 100 µM oleate overnight; z-score at 5 µM; 870 compounds, 3% hits; AID 463200; in the data active means z-score above about 6.3;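 further: compound exposure lasted overnight at 37 °C before fixation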
AML12 tox conf: confirmation of cytotoxicity in AML12 mouse hepatocytes. shares compounds with Hep lipid drop. cytotoxicity, % at 50 µM. 530 tested, under 10 active. AML12 mouse hepatocyte viability, ATP luminescence; cells loaded with 100 µM oleic acid;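 active means cytotoxicity above 50% in each of four replicates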;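 further: compound exposure lasted overnight at 37 °C before the ATP read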
Of the large screens only hits and unclear results are named; the others gave an inactive call (follow-up assays come after a bar, where shown). In the library only some 1.4% were active in any assay of this set; here they are far more common.

O=[N+]([O-])c1sccc1CS(=O)(=O)c1ccccc1	Hep lipid drop 71 | Hep lipid conf inactive | AML12 cytotox inactive
COc1cc(OC)cc(C(=O)NNC(=O)CCC2CCCC2)c1	none (no result: Hep lipid drop)
CCCCCCn1c2c(c(=N)c3c1CCC3)CCC2	none
O=C1C2C(c3ccccc3)CC=CC2[C@H](c2cccc([N+](=O)[O-])c2)N1Cc1ccccc1 (stereo not given in full)	none
COc1ccc(-c2csc(NC(=O)c3ccc(OCC(=O)N4CCOCC4)c(OC)c3)n2)cc1	Hep lipid drop 83 | Hep lipid conf 107 | AML12 cytotox inactive | AML12 tox conf inactive
CCOC(=O)C(NC(=O)c1ccccc1)(OCc1ccccc1)C(F)(F)F (stereo not given)	Hep lipid drop 54 | Hep lipid conf 66 | AML12 cytotox inactive | AML12 tox conf inactive
CC(C)COc1ccc(-c2nnc(-c3ccco3)o2)cc1	none
O=C(NCc1nnc(SCC(=O)N2CCN(c3ccccc3)CC2)o1)c1ccccc1	none
C=CCN(c1ccccc1C(=O)NCC(=O)O)S(=O)(=O)c1ccccc1C	none
O=C(NCc1ccco1)c1ccc(Br)s1	none
CCN(C(=O)c1ccc(S(=O)(=O)N2CCC(C)CC2)cc1)C1CCS(=O)(=O)C1 (stereo not given)	none (no result: Hep lipid drop)
COc1ccc(C(C)=O)cc1CSc1nnc(Nc2ccc(C)cc2C)s1	Hep lipid drop 90 | Hep lipid conf inactive | AML12 cytotox inactive
CCc1nn2c(N3CCOCC3)cc(C)nc2c1-c1ccc(F)cc1	Hep lipid drop 88 | Hep lipid conf 110 | AML12 cytotox inactive | AML12 tox conf inactive
COc1ccc(/C=N/NC(=O)c2cc3c(ccc4ccccc43)o2)cc1OC	none
COc1ccc(OC)c(NC(=O)c2cc3oc4ccccc4c3cc2O)c1	Hep lipid drop 108 | Hep lipid conf inactive | AML12 cytotox inactive
Cc1ccc(C(=O)N2[C@@H]3CN(C)C(=O)[C@@]2(Cc2ccccc2)[C@H]2C(=O)N(C)C(=O)[C@@H]32)cc1	none (no result: Hep lipid drop)
Cc1ccc(Oc2ccc(OCC(=O)NC3CCS(=O)(=O)C3)cc2)cc1 (stereo not given)	none
CCOc1ccc(NS(=O)(=O)c2ccc(C(=O)N3CCC3)cc2)cc1	Hep lipid drop 71 | Hep lipid conf 99 | AML12 cytotox inactive | AML12 tox conf inactive
O=C(CCNC(=O)C1CCN(S(=O)(=O)c2ccc(F)cc2)CC1)NCc1cccnc1	none
Cc1noc(C)c1S(=O)(=O)Nc1ccc2c(c1)C(=O)N([C@H](C)CO)C[C@@H](C)[C@@H](CN(C)Cc1ccc3c(c1)OCO3)O2	none (no result: Hep lipid drop)
CCCC(=O)Nc1c2c(nc3ccccc13)N(c1ccccc1)CC2	Hep lipid drop 52 | Hep lipid conf inactive | AML12 cytotox inactive
COc1ccc(-c2nc3c(c4nnc(SC(C)C(=O)Nc5ccc(C)cc5)n24)COC(C)(C)C3)cc1 (stereo not given)	Hep lipid drop 62 | Hep lipid conf 79 | AML12 cytotox inactive | AML12 tox conf inactive
Cc1ccc(C(=O)N/C(=C\c2ccco2)C(=O)NCCc2c[nH]c3ccccc23)cc1	none
Cc1cc(C(=O)OC(C)C(=O)Nc2nc(-c3ccccc3)cs2)c(C)o1 (stereo not given)	Hep lipid drop 87 | Hep lipid conf 111 | AML12 cytotox inactive | AML12 tox conf inactive
O=C(N=Nc1c(O)[nH]c2ccccc12)c1ccco1	none
Cc1cc(N2CCOCC2)n2nc(C)c(-c3ccc(Cl)cc3)c2n1	Hep lipid drop 98 | Hep lipid conf 110 | AML12 cytotox inactive | AML12 tox conf inactive
O=C(CSc1nc2ccccc2o1)Nc1nc(-c2ccccc2)c(-c2ccccc2)s1	Hep lipid drop 60 | Hep lipid conf 96 | AML12 cytotox inactive | AML12 tox conf inactive
CCCc1cc(N2CCOCC2)n2nc(C)c(-c3ccccc3)c2n1	Hep lipid drop 64 | Hep lipid conf 96 | AML12 cytotox inactive | AML12 tox conf inactive
O=C1CC(/C=C/c2ccccc2)(C(=O)NC2CCCC2)N1c1ccc(S(=O)(=O)N2CCCC2)cc1 (stereo not given)	Hep lipid drop 90 | Hep lipid conf 84 | AML12 cytotox inactive
O=C(COC(=O)/C=C/c1ccc2c(c1)OCO2)NCc1ccccc1	none (no result: Hep lipid drop)
O=C(CCNS(=O)(=O)/C=C/c1ccccc1)NCCc1c[nH]c2ccccc12	none
COc1cc(OC)cc(-c2c(C#Cc3ccsc3)c3cc(-c4cccc5[nH]cc(C=O)c45)ccc3n2C)c1	none (no result: Hep lipid drop)
O=C(O)/C=C1\NC(=O)c2ccccc21	none (no result: Hep lipid drop)
CCOC(=O)C1=C(C)n2c(s/c(=C3\C(=O)Nc4ccccc43)c2=O)=NC1c1ccc(OC)cc1 (stereo not given)	Hep lipid drop 80 | Hep lipid conf inactive | AML12 cytotox inactive
O=C(NCc1cccs1)C1CCC(CNS(=O)(=O)c2cccs2)CC1 (stereo not given)	Hep lipid drop 52 | Hep lipid conf inactive | AML12 cytotox inactive
CCOC(=O)C1(Cc2ccccc2)CCN(Cc2cnn(C(C)C)c2)CC1	none
O=C(CN1C(=O)c2ccccc2C1=O)NCC(=O)OCC(=O)c1ccc(Br)cc1	none (no result: Hep lipid drop)
COCCN(C(=S)Nc1ccccc1OC)C1CCN(C(C)=O)CC1	none
O=C(Nc1ccc(F)cc1)C1CCN(S(=O)(=O)c2cccc3nonc23)CC1	none
CCOC(=O)C1C(=O)OC(C)(C)C1C(CC)C(=O)c1c(C)cc(C)cc1C (stereo not given)	none (no result: HTR5A ag ctr, MOR-DOR ag, MOR-DOR inv ag, HTR5A inv ag)
Cc1ccc(Sc2ccc(N)cc2C#N)cc1	none (no result: Hep lipid drop)
Cc1sc(NC(=O)Cc2ccc3c(c2)OCO3)nc1-c1ccc2c(c1)CCN2C(=O)c1ccccc1F	Hep lipid drop 51 | Hep lipid conf 83 | AML12 cytotox inactive | AML12 tox conf inactive
CCOc1ccccc1Nc1nnc(SC(C)C(=O)Nc2nc(-c3ccccc3)cs2)s1 (stereo not given)	Hep lipid drop 75 | Hep lipid conf 105 | AML12 cytotox inactive | AML12 tox conf inactive
C1N2CN3CN1CN(C2)C3	none (no result: Hep lipid drop)
Cc1cc(N2CCN(C)CC2)n2nc(-c3ccc(Cl)cc3)nc2n1	Hep lipid drop 61 | Hep lipid conf inactive | AML12 cytotox inactive
COC(=O)Cc1c(C(=O)OC)nnn1-c1cccc(C(F)(F)F)c1	none
COC(=O)C1=C(C)N=c2s/c(=C3\C(=O)Nc4ccccc43)c(=O)n2C1c1ccccc1 (stereo not given)	Hep lipid drop 60 (no result: HTR5A ag ctr, MOR-DOR ag, MOR-DOR inv ag, HTR5A inv ag) | Hep lipid conf 56 | AML12 cytotox inactive | AML12 tox conf 69
